Compound activity deposited in PubChem by Broad Institute.
Sampled rows, rich in hits. Any-hit rate of the full collection: about 3.5%.
esBAF inh: inhibitors of esBAF chromatin remodeling in mouse ES cells; Bmi1-luciferase knock-in reporter, 24 h; 100% = twice the neutral-well signal; reporter increase, % at 12.5 µM; AID 602393; 2% of 350,000 active; in the data active = activation above about 40%; inconclusive = no clear call, values can overlap the other calls;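 also: 0% = median of the plate's neutral control wells and 100% = double that signal; a rise in the Bmi1 reporter signal indicates esBAF inhibition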
ERAP1 HTS inh: ERAP1 (human) enzyme inhibition | inhibition, % at 10.7 µM | AID 652197 | 0.15% of 340,000 active | Q9NZ08 | recombinant ERAP1, Leu-AMC fluorescence, 60 min;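 active = mean replicate inhibition of at least 30%, or all replicates individually reaching that 30% level; inactive = mean below 30% and not every replicate reaching it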;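 also: 0% = neutral control wells and 100% = L-leucinethiol positive control wells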
Wnt bcat act: activators of Wnt/beta-catenin signaling | AID 743398 | 1.2% of 300,000 active | activation, % at 9.35 µM | Wnt/beta-catenin reporter cell assay, activator, plate reader; in the data active = activation above about 30%, passing the limit was not always enough; inconclusive = no clear call, values can overlap the other calls;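 also: 0% = neutral control wells and 100% = positive control wells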
MITF act: MITF TRPM1 promoter activation in melanoma cells; SK-MEL-5 TRPM1-promoter luciferase, 24 h; % of positive control, neutral wells = 0; activation, % at 12.5 µM; 0.75% of 300,000 active; AID 588334;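 active = mean activation of at least 80% with every replicate also reaching 80%; inconclusive = mean reaches 80% but some replicate falls short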;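 also: 0% = neutral control wells and 100% = parthenolide positive control wells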
HIV Env fusion: HIV envelope-mediated fusion inhibition. HeLa-JRFL Env/CEM21 cell fusion, luciferase. inhibition, % at 12.3 µM. 1.1% of 360,000 active;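 active = mean replicate inhibition score of at least 50 and every replicate individually at or above 50; inconclusive = only one of the two criteria met; inactive = mean below 50 and not all replicates reaching 50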;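 also: 0% = plate neutral controls and 100% = maraviroc near 300 nM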
Cneo AK release: causes C. neoformans cell lysis; lysis activity, % at 15 µM; adenylate kinase release luminescence, 4 h; normalised: neutral wells 0, clomiphene wells 100; AID 651654; 0.2% of 360,000 active;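 active = mean lysis activity across replicates of at least 80%, whatever share of replicates individually reach that level; inactive = mean lysis activity below 80%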
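Material: C. neoformans cells | Amount: Yeast cell density of 5 × 10^6 cells/mL | Medium: Fresh YPD growth medium | Dosing: Single dose | Times: Static 4 h at 37 °C with compound, 1 h detection | Detection: AK luminescence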
The depositor's hits bear a star; ? = inconclusive; . = no result given; ! = not confirmed by another sample; [ ] = remark or other dose.

SMILES	esBAF inh	ERAP1 HTS inh	Wnt bcat act	MITF act	HIV Env fusion	Cneo AK release
COc1ccc(C(=O)N/N=C/c2ccc3cccc(OCc4ccccc4)c3n2)cc1	64.5*	.	18.6	24.0	-39.2	-1.5
N#C/C(=N\Nc1ccccc1F)C(=N)N1CCCCC1	.	.	28.2	85.2*	-218.5	-2.1
CSc1ccccc1NC(=O)c1cc(C)on1	4.0	.	.	-9.2	-47.0	0.3
Cc1ccc(-c2ccc(CCC(=O)O)n2NC(=O)c2ccc([N+](=O)[O-])cc2)cc1	-4.5	-5.7	53.5*	1.8	-5.5	-22.5
C[C@@H]1CN([C@@H](C)CO)C(=O)c2cc(C#CC3CCCC3)cnc2O[C@H]1CN(C)C(=O)C1CCCCC1	6.2	-1.6	.	.	39.2[16.7 µM]	-1.5
Cc1noc(C)c1S(=O)(=O)Nc1ccc2c(c1)C(=O)N([C@H](C)CO)C[C@H](C)[C@@H](CN(C)C(=O)c1ccncc1)OCCCC[C@H](C)O2	0.9	1.4	.	.	-11.7[16.7 µM]	-2.1
COc1cc(C(=O)Nc2ccc(NC(=O)c3ccccc3)nc2)cc(OC)c1OC	7.2	0.4	3.6	10.3	12.7	-0.2
O=C(CN1CCN(C(=O)c2ccc(-c3nc4ccccc4s3)o2)CC1)Nc1ccc(F)cc1	58.8*	-1.7	25.7	-10.5	-23.9	-1.9
COc1cc(OC)c(NC(=O)CCCn2c(=O)oc3ccccc32)cc1Cl	.	.	.	-4.3	.	.
CCN(CC)CCCNC(=O)c1ccc2c3n(nc2c1)-c1ccc(Cl)cc1CO3	36.7	1.3	18.4	114.0*	-44.0	-1.3
O=C(CSc1ncc(-c2ccccc2)[nH]1)Nc1ccccc1F	?	1.1	18.7	88.2*	-38.2	.
CN(C)c1ccc2c(c1)[C@@H]1C[C@@H](CC(=O)NCc3ccncc3)O[C@H](CO)[C@@H]1O2	-0.3	2.7	.	.	6.2[16.7 µM]	-5.1
CCNC(=O)NC(=O)COC(=O)c1ccccc1SCC(=O)NC(=O)NCC	.	.	53.1*	22.0	-24.8	6.6
O=C(Nc1cc(Cl)cc(Cl)c1)C(c1ccccc1)N1CCCCC1 (centres undefined)	.	.	.	0.9	75.1*	.
C[C@H](CO)N1C[C@H](C)[C@H](CN(C)S(=O)(=O)c2cccc(F)c2)OCc2ccccc2-c2c(n(C)c3ccccc23)C1=O	-1.2	1.5	-2.2	.	97.5*!	2.3
COc1ccc(S(=O)(=O)Nc2ccc3c(c2)CC(=O)N([C@H](C)CO)C[C@H](C)[C@@H](CN(C)S(=O)(=O)c2cn(C)cn2)O3)cc1	-6.0	0.4	.	.	6.3[16.7 µM]	-3.8
O=C(NN=Cc1ccc(OC(F)F)cc1)c1ccc(NS(=O)(=O)c2cccs2)cc1	30.2	0.2	50.6*	30.4	-12.7	-3.6
C[C@H](CO)N1C[C@H](C)[C@@H](CN(C)S(=O)(=O)c2ccc(Cl)cc2)Oc2ccc(NS(=O)(=O)c3ccc(F)cc3)cc2CC1=O	6.4	.	.	.	13.6[16.7 µM]	1.3
CCOc1cccc(C(=O)Nc2ccc(N3CCCC3)cc2)c1	7.8	0.1	2.8	.	-2.9	2.2
C/C=C/c1ccc([C@H]2[C@H](CO)N(C(C)=O)C23CN(S(C)(=O)=O)C3)cc1	.	2.2	.	.	.	.
Cn1c(Cc2ccccc2)nnc1SCC(=O)N1CCN(c2ccccc2)CC1	4.4	.	.	0.9	.	0.7
O=C(COc1ccccc1Br)NC(=O)NC1CCCC1	39.3	-3.5	11.4	140.8*	.	-4.9
CC1(C)C2CCC1(C)C(OCCNCCOC(=O)Nc1ccccc1)C2 (centres undefined)	.	-2.7	-2.8	5.0	68.6*	0.4
C/C=C/c1ccc([C@@H]2[C@H]3CN(S(=O)(=O)c4ccc(OC)cc4)CCCCN3[C@H]2CO)cc1	4.1	.	.	.	.	5.2
CCS(=O)(=O)N1Cc2ccccc2CC1C(=O)Nc1ccccc1OC (centres undefined)	1.1	1.8	0.1	-11.3	12.5	5.9
SMILES	esBAF inh	ERAP1 HTS inh	Wnt bcat act	MITF act	HIV Env fusion	Cneo AK release
CC1CCCN(c2ccc(C(=O)NCc3ccccc3)cn2)C1 (centres undefined)	34.2	-0.3	4.0	32.2	-1.3	1.6
COc1ccc2c3c(n(C)c2c1)[C@H](CO)N(C(=O)CN(C)C)CC31CCN(C(=O)CN(C)C)CC1	.	-4.5	.	.	.	.
N/C(=N\C(=S)Nc1ccc2c(c1)OCO2)c1ccccc1	64.2*	0.0	4.6	.	-389.7	-4.6
O=C(Nc1sc2c(c1C(=O)O)CCCCC2)c1cccs1	.	6.9	11.9	30.6	-32.7	.
CC1CCN(c2ccc3c(c2)S(=O)(=O)c2cccc(C(=O)NCc4ccc(F)cc4)c2C3=O)CC1	70.0*	1.5	7.0	.	-7.6	-0.4
Cc1cccc(COCC(Cc2ccccc2)N2CCN(C(=O)c3ccc(Cl)c(Cl)c3)CCC2=O)c1 (centres undefined)	-2.1	-3.6	-0.9	-3.0	95.4*	-2.7
COc1ccccc1OCc1ccc(C(=O)N(C)C)o1	20.7	.	.	10.0	.	-0.9
O=C(Nc1ccc2c(c1)OCCO2)c1ccc(Br)s1	.	-2.8	-3.7	15.7	.	-0.1
CCOC(=O)CNc1ccc(C(=O)OCC)cc1[N+](=O)[O-]	.	.	4.1	0.3	-78.4	.
CC(C)NC(=O)c1ccc2c3n(nc2c1)-c1ccc(Cl)cc1CO3	74.8*	-0.2	33.7*	102.3*	-123.8	-0.2
Cc1cc(C)n2nc(SCc3nnc(SCc4ccccc4C)s3)nc2n1	82.9*	-1.5	-2.5	8.2	.	2.4
O=C(CCSc1ccc(Cl)cc1)N1CCCCCC1	86.0*	.	.	73.9	.	-0.1
CCCN1[C@H](C(=O)N[C@H](C)c2ccccc2)[C@@H](CO)[C@@H]2Cn3c(cccc3=O)[C@@H]21	.	0.1	.	.	.	.
N#C/C(=C/c1cc(Br)cs1)C(=O)NCC1CCCO1 (centres undefined)	.	.	.	3.6	.	-1.8
CC(=O)NC[C@@H]1[C@H](c2ccccc2)[C@H](CO)N1C(=O)Cc1cccnc1	5.7	-0.3	.	.	.	2.8
CCOc1cccc(C(=O)Nc2ccc3c(c2)OCCO3)c1	-44.5	-3.0	41.8*	.	-89.2	-8.1
CCCNC(=O)N[C@@H]1C=C[C@H](CC(=O)N2CCN(C)CC2)O[C@H]1CO	-0.6	2.1	.	.	16.5[16.7 µM]	-1.3
CCCCCCCCn1ccc(=N)cc1	.	-1.1	-3.6	.	20.9	-0.9
CCn1c(C)nc2cc(C(=O)N/N=C/c3ccccc3C)ccc21	29.9	-3.4	5.3	31.3	-46.7	-2.1
Cc1ccc(Cn2nnnc2CN2CCC(c3nc4ccc(Cl)cc4[nH]3)CC2)cc1	-2.3	.	.	-7.5	75.2*	-3.6
O=C(NCC1CCCO1)c1cccc2ccccc12 (centres undefined)	1.9	-1.6	0.8	-6.6	0.3	-2.9
C[C@@]12C(=O)OC(=O)[C@]1(C)C1CCC2O1	-25.2	0.9	-3.2	-79.1	104.6*	0.0
